As a reminder, the viability is a read-out of living cells in per cent, often relative to untreated cells. In general, inhibition refers to the change of the read-out against control, counted positive when it falls.

Molecules are shown by their SMILES. Calls of active or inactive are those of the source.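 The calls were made as follows, unless noted: active = Her2 level under about 52% in both replicate screens, with viability over 70% of control (limit read from the data); inconclusive = Her2 under the limit in one screen only, or viability under 70%; inactive = Her2 level above the set limit.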

The results in this text go back to PubChem BioAssay.

A short description of assay [1]: Her2 expression decrease, cell viability multiplex – SKBR3 breast tumor cells, AlphaScreen, ATP viability, primary screen (AID 461).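 As to Her2 level: lower value means less Her2 protein in the cells.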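 As to viability: percent of carrier control wells set as 100% viability.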 To be noted: SKBR3 Her2 protein level, 18-24 h, measured here: SKBR3 viability, ATP luminescence, at 10 µM. On the technique in general: Bead proximity is the source of the signal in Alpha formats.
Assay [2] concerns the target Receptor tyrosine-protein kinase erbB-2 (Homo sapiens) (UniProt P04626). Described as above. To be noted: 18-24 h, at 10 µM, stronger effect = lower value.
A short description of assay [3]: reduced viability of SK-BR-3 breast cancer cells – cell-based, 24 h, human, pilot screen (AID 572;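 active = viability at or below 10% of carrier control in both of two separate runs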;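 also: compound exposure lasted between 18 and 24 h rather than exactly 24 h; 100% = carrier-treated control wells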). The note with it: SK-BR-3 viability, CellTiter-Glo luminescence, at 10 µM, stronger effect = lower value.
The nature of assay [4]: HUVEC growth inhibition – cell-based, human, primary screen (AID 575;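 active = viability at or below 30% in both replicate assays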;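 also: 100% = median of untreated cell wells with 0.1% DMSO on each plate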). The note with it: HUVEC proliferation, CellTiter-Glo luminescence, 72 h; at 10 µM; stronger effect = lower value. The procedure, abridged: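 Test system: HUVEC primary cells. Quantity: 1250 endothelial cells in each well. Dosing: single-point 10 µM, DMSO 0.1% final. Incubation: 72 h treatment at 37 °C. Measured by: CTG luminescence. Control set: DMSO cell controls and MePR drug controls. Plate: collagen-coated 384-well format.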
For orientation: Cellular ATP, detected with luciferase, serves as a proxy for viable cell number.

Assay [5] is described as follows: H69AR cell proliferation blockers – human, duplicate replicates, primary screen (AID 580;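 active = viability at or under a set limit in both replicates, limit being median viability minus 3 SD, cut at about 48% in these data, passing the limit was not always enough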;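 also: 100% = mean luminescence of untreated wells and 0% = no signal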). To be noted: H69AR lung tumor cells viability, ATP luminescence, 72 h; at 10 µM; stronger effect = lower value.
Assay [6] in a line: MRP1 drug-resistance reversers in H69AR cells – cell-based, doxorubicin co-treatment, pilot screen (AID 601;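 active = viability loss from added drug above about 55%, and viability with drug at most 40%, in both replicates, limit read from the data, passing the limit was not always enough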). The note with it: CellTiter-Glo, 72 h, at 10 µM; for differential viability (reversal): stronger effect = higher value.
Assay [7] can be described thus: yeast transport mutant growth inhibition pilot in 384-well plates, post-Golgi transport modulator project (AID 636; in the data active = inhibition above about 31%). The note with it: absorbance 615 nm, about 18 h, stronger effect = higher value.
A short description of assay [8]: growth suppression of yeast trafficking mutant, preliminary HTS, modulators of trafficking downstream of Golgi apparatus project, 1536-format plate, OD 615 nm (AID 637; in the data active = inhibition above about 30%). The note with it: yeast transport mutant growth, absorbance 615 nm, 18 h; stronger effect = higher value.
The mark [9] stands for this setting: H69AR cells + 2 uM doxorubicin, measured here: viability with 2 uM doxorubicin, stronger effect = lower value.
The mark [10] stands for this setting: H69AR cells, compound alone cytotoxicity.

Chain of Receptor tyrosine-protein kinase erbB-2 (Homo sapiens) (P04626 whole entry, looked up): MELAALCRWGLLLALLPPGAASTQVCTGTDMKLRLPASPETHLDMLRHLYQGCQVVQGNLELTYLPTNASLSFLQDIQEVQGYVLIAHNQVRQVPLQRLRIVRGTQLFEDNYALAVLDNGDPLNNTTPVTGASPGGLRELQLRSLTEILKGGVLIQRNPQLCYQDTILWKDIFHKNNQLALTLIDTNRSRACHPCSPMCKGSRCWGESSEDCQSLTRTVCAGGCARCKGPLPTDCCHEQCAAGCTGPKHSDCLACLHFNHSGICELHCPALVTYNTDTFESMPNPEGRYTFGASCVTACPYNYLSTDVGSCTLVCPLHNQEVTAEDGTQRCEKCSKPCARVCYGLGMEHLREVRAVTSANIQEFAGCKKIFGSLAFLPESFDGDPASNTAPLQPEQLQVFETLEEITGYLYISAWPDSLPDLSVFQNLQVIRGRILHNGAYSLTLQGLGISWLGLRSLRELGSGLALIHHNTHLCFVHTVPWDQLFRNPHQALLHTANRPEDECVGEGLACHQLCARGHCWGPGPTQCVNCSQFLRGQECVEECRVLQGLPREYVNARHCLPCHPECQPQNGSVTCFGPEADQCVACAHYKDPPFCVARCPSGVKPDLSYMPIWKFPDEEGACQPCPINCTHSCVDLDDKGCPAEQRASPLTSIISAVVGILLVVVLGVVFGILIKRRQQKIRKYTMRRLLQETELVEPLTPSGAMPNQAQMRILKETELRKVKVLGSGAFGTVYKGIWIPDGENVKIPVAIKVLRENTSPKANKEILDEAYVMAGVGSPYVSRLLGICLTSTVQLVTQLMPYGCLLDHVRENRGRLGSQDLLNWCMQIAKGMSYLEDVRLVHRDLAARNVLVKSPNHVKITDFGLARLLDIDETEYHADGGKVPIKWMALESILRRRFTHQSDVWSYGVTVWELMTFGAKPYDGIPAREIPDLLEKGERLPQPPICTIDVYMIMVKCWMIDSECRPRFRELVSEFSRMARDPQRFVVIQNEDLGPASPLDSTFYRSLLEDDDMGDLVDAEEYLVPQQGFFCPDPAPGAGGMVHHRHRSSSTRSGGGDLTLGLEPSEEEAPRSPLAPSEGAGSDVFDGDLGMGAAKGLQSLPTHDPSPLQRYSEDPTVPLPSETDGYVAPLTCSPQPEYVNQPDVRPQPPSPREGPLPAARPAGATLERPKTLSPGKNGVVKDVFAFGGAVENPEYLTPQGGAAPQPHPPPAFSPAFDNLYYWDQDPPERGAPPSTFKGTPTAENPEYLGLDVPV

`CCOC(=O)CSc1nc2cccnc2n1-c1ccc(F)cc1`: the viability was 108% in assay [1]; 108% (inactive) in assay [3]; 103% (inactive) in assay [4]; 102% (inactive) in assay [5]; 92.4% in assay [6] (setting [9]); 102% in assay [6] (setting [10]). Moreover, the Her2 level in assay [2] was 117% (inactive). Further, the differential viability (reversal) in assay [6] (H69AR cells + 2 uM doxorubicin) was 9.83% (inactive). The values for the inhibition in assay [7] and in assay [8] were -4.8% (inactive) and -8.1% (inactive), respectively.
As for `O=C1NC(Nc2ccccn2)(C(F)(F)F)C(=O)N1c1ccc(F)cc1` (stereo not given), the viability in assay [1] is 102%; in assay [3], 102% (inactive); in assay [4], 107% (inactive); in assay [5], 103% (inactive); in assay [6] (setting [9]), 103%; in assay [6] (setting [10]) it was 103%. The Her2 level in assay [2] is 89% (inactive). Moreover, in assay [6] (H69AR cells + 2 uM doxorubicin), the differential viability (reversal) was -0.015% (inactive). For the same molecule, the inhibition was -5.47% (inactive) in assay [7] and 1.64% (inactive) in assay [8].
As to `O=C(OCn1nnc2ccccc2c1=O)C1CCN(S(=O)(=O)c2cccs2)CC1`, the viability in assay [1] is 97%; in assay [3] it was 97% (inactive); in assay [4], 97.7% (inactive); in assay [5], 105% (inactive); in assay [6] (setting [9]), 104%; in assay [6] (setting [10]), 105%. Moreover, the Her2 level in assay [2] is 133% (inactive). For the same molecule, the differential viability (reversal) in assay [6] (H69AR cells + 2 uM doxorubicin) was 1.22% (inactive). Further, the results for the inhibition in assay [7] and in assay [8] were 1.54% (inactive) and -4.67% (inactive), respectively.
Take `Cc1sc2nc(CN3CCN(S(=O)(=O)c4cccc5nonc45)CC3)[nH]c(=O)c2c1C`: the viability in assay [1] is 102%; in assay [3], 102% (inactive); in assay [4], 66.4% (inactive); in assay [5] it was 87.9% (inactive); in assay [6] (setting [9]), 78.4%; in assay [6] (setting [10]), 87.9%. In addition, the Her2 level in assay [2] was 93.5% (inactive). Further, the differential viability (reversal) in assay [6] (H69AR cells + 2 uM doxorubicin) was 9.52% (inactive). Moreover, the inhibition in assay [7] is -6.05% (inactive); in assay [8], 0.5% (inactive).
On to `CC(C)CCNc1cc(=O)n(C)c(=O)n1C`, for which the viability in assay [1] was 83.5%; in assay [3] it was 83.5% (inactive); in assay [4], 91% (inactive); in assay [5] it was 88.2% (inactive); in assay [6] (setting [9]), 88.6%; in assay [6] (setting [10]), 88.2%. Besides, the Her2 level in assay [2] was 120% (inactive). In assay [6] (H69AR cells + 2 uM doxorubicin), the differential viability (reversal) is -0.405% (inactive). The inhibition is -1.3% (inactive) in assay [7] and 20.3% (inactive) in assay [8].
As for `COc1ccc(CC(=O)NC2CCN(CC(=O)Nc3ccc4c(c3)OCCO4)CC2)cc1OC`, the viability in assay [1] was 97.5%; in assay [3] it was 97.5% (inactive); in assay [4], 88.2% (inactive); in assay [5] it was 106% (inactive); in assay [6] (setting [9]), 89.1%; in assay [6] (setting [10]), 106%. Further, the Her2 level in assay [2] is 132% (inactive). The differential viability (reversal) in assay [6] (H69AR cells + 2 uM doxorubicin) was 17% (inactive). In addition, the inhibition is -2.37% (inactive) in assay [7] and -5.33% (inactive) in assay [8].
As for `O=C1c2ccccc2CN1CCNS(=O)(=O)c1ccc(Cl)cc1`, the viability in assay [1] is 104%; in assay [3], 104% (inactive); in assay [4] it was 98% (inactive); in assay [5] it was 88% (inactive); in assay [6] (setting [9]), 84.8%; in assay [6] (setting [10]), 88%. Further, the Her2 level in assay [2] was 92.5% (inactive). In addition, the differential viability (reversal) in assay [6] (H69AR cells + 2 uM doxorubicin) was 3.27% (inactive). The figures for the inhibition in assay [7] and in assay [8] were -7.87% (inactive) and -0.63% (inactive), respectively.
With `CC(=O)c1cccc(NC(=O)N2CCCC2C(=O)NCc2ccc(C)cc2)c1` (stereo not given), the viability in assay [1] was 104%; in assay [3] it was 104% (inactive); in assay [4], 92.5% (inactive); in assay [5], 95.6% (inactive); in assay [6] (setting [9]), 87.1%; in assay [6] (setting [10]), 95.6%. Also, in assay [2], the Her2 level is 93.5% (inactive). Moreover, the differential viability (reversal) in assay [6] (H69AR cells + 2 uM doxorubicin) is 8.41% (inactive). Moreover, the inhibition in assay [7] was -8.92% (inactive); in assay [8], 8.33% (inactive).
In the case of `Cc1cccc(NC(=O)COc2ccc(Br)cc2)n1`, the viability was 126% in assay [1]; 126% (inactive) in assay [3]; 90.5% (inactive) in assay [4]; 99.4% (inactive) in assay [5]; 92.4% in assay [6] (setting [9]); 99.4% in assay [6] (setting [10]). Moreover, in assay [2], the Her2 level was 110% (inactive). Besides, the differential viability (reversal) in assay [6] (H69AR cells + 2 uM doxorubicin) was 6.92% (inactive). For the same molecule, the inhibition in assay [7] was -5.19% (inactive); in assay [8], 11% (inactive).
In the case of `COc1ccc(-c2cc(C(F)(F)F)nc(SCCC(=O)N3CCOCC3)n2)cc1`, the viability in assay [1] is 116%; in assay [3], 116% (inactive); in assay [4] it was 94.1% (inactive); in assay [5] it was 90% (inactive); in assay [6] (setting [9]) it was 86.4%; in assay [6] (setting [10]), 90%. Further, the Her2 level in assay [2] is 90.5% (inactive). Moreover, in assay [6] (H69AR cells + 2 uM doxorubicin), the differential viability (reversal) is 3.6% (inactive). The inhibition was -1.71% (inactive) in assay [7] and 2.46% (inactive) in assay [8].
Regarding `Cc1ccc(C(C(=O)NC(C)(C)C)N(C(=O)c2csnn2)c2cccc(F)c2)o1` (stereo not given), the viability was 83.5% in assay [1]; 83.5% (inactive) in assay [3]; 103% (inactive) in assay [4]; 92.8% (inactive) in assay [5]; 91.2% in assay [6] (setting [9]); 92.8% in assay [6] (setting [10]). Further, the Her2 level in assay [2] was 97% (inactive). The differential viability (reversal) in assay [6] (H69AR cells + 2 uM doxorubicin) was 1.6% (inactive). Further, the inhibition in assay [7] is -3.6% (inactive); in assay [8] it was 24.4% (inactive).
With `O=C(Nc1ccccc1C(=O)N1CCN(c2ccccc2)CC1)c1ccco1`, the viability was 96% in assay [1]; 96% (inactive) in assay [3]; 95.6% (inactive) in assay [4]; 100% (inactive) in assay [5]; 94.2% in assay [6] (setting [9]); 100% in assay [6] (setting [10]). Further, the Her2 level in assay [2] is 101% (inactive). Further, in assay [6] (H69AR cells + 2 uM doxorubicin), the differential viability (reversal) was 5.93% (inactive). In addition, the inhibition in assay [7] is -2.53% (inactive); in assay [8], 4.43% (inactive).
Consider `Cc1nc(NC(=O)C2CC3CCCC(C2)C3=O)sc1C` (stereo not given), for which the viability in assay [1] is 99.5%; in assay [3], 99.5% (inactive); in assay [4] it was 95% (inactive); in assay [5] it was 82.8% (inactive); in assay [6] (setting [9]), 85.7%; in assay [6] (setting [10]) it was 82.8%. In addition, the Her2 level in assay [2] was 99.5% (inactive). Further, the differential viability (reversal) in assay [6] (H69AR cells + 2 uM doxorubicin) is -2.88% (inactive). For the same molecule, the results for the inhibition in assay [7] and in assay [8] were 0.39% (inactive) and -6.39% (inactive), respectively.
`Cc1ccccc1C(=O)NC1CCN(CC(=O)Nc2nccs2)CC1`: the viability in assay [1] was 92.5%; in assay [3], 92.5% (inactive); in assay [4] it was 88.8% (inactive); in assay [5] it was 97.8% (inactive); in assay [6] (setting [9]) it was 86.2%; in assay [6] (setting [10]) it was 97.8%. Further, the Her2 level in assay [2] is 96% (inactive). For the same molecule, the differential viability (reversal) in assay [6] (H69AR cells + 2 uM doxorubicin) was 11.6% (inactive). The inhibition is -0.67% (inactive) in assay [7] and 5.08% (inactive) in assay [8].
Turning to `COC(=O)c1c(-c2cccs2)csc1NC(=O)CN1CCOCC1`, the viability was 103% in assay [1]; 103% (inactive) in assay [3]; 86.6% (inactive) in assay [4]; 82.1% (inactive) in assay [5]; 81.4% in assay [6] (setting [9]); 82.1% in assay [6] (setting [10]). Besides, the Her2 level in assay [2] is 98.5% (inactive). The differential viability (reversal) in assay [6] (H69AR cells + 2 uM doxorubicin) was 0.685% (inactive). Further, the inhibition in assay [7] is -0.13% (inactive); in assay [8], -1.13% (inactive).
Regarding `CCC(=O)Nc1cc(C(=O)NCC2CCCN2CC)c(OC)cc1N(C)C` (stereo not given), the viability is 101% in assay [1]; 101% (inactive) in assay [3]; 91.8% (inactive) in assay [4]; 114% (inactive) in assay [5]; 93.9% in assay [6] (setting [9]); 114% in assay [6] (setting [10]). Moreover, in assay [2], the Her2 level was 111% (inactive). Moreover, in assay [6] (H69AR cells + 2 uM doxorubicin), the differential viability (reversal) is 19.7% (inactive). The results for the inhibition in assay [7] and in assay [8] were -1.47% (inactive) and -3.23% (inactive), respectively.
